Compound activity deposited in PubChem by several laboratories.
A selection: hits, their analogues and other compounds. The true share with any hit is near 4.1%.
KCNK9 inh = human KCNK9 channel inhibition; HEK293 KCNK9, FluxOR thallium flux fluorescence; hits give low values; AID 488922; B-score at 10 µM; 310,000 compounds, 1.2% hits; Q9NPC2;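 active = ratio B-score over 3 SD below the library mean, with starting fluorescence within 5 SD of its mean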;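 also: negative B-score means less thallium flux so channel inhibition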
KCNK3 inh = human KCNK3 channel inhibition, primary screen; O14649; CHO-KCNK3 thallium flux, FluxOR fluorescence; hits give low values; B-score at 10 µM; 340,000 compounds, 0.84% hits; AID 602410;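 active = B-score under library mean minus 4 SD, starting fluorescence ratio at most library mean plus 5 SD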;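 also: more negative B-score means stronger inhibition of thallium flux through KCNK3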
KCC2 mod = modulators of human KCC2 chloride dependent transport; B-score of Tl+ flux slope (higher = more flux/activation; lower = inhibition) at 10 µM; Q9H2X9; KCC2 cells, thallium flux FluoZin-2 fluorescence; 190,000 compounds, 2.2% hits; AID 1456;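 active = thallium flux slope and its plate-corrected score both differing from the plate sample mean at a set confidence after two filtering rounds, in either direction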;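 also: slope of fluorescence scaled to starting intensity during 10 to 20 s after thallium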
KCNQ1 pot = potentiators or activators of human KCNQ1 potassium channel. AID 2648. 310,000 compounds, 0.35% hits. CHO-K1 KCNQ1, thallium flux FluxOR fluorescence; hits give high values. P51787. B-score at 10 µM;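 active = fluorescence ratio B-score, a plate-corrected score, at least three library SD, with initial intensity B-score within 5 SD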
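Material: CHO-K1 cells stably expressing KCNQ1. Medium: assay buffer for compound exposure, DMSO matched across wells. Reagent: K+/Tl+ depolarizing stimulus. Compound dosing: single-concentration screen. Times: 37 °C overnight plating, 90-min dark dye load, 20-min compound pretreatment. Technique: FluxOR Tl+ flux fluorescence.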
KCNQ1 block = inhibitors of human KCNQ1 potassium channel | P51787 | CHO-K1 KCNQ1, FluxOR thallium flux fluorescence; hits give high values | B-score at 10 µM | 310,000 compounds, 1.3% hits;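 active = compounds whose thallium flux B-score, printed positive for inhibition, exceeds three library SD while starting fluorescence stays within three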;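 also: channel opened by potassium depolarization with thallium stimulus after 20 min compound exposure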
hERG protect = hERG (human) protection from proarrhythmic block; CHO-hERG, FluxOR thallium flux, dofetilide IC70 present; activation (rescue from dofetilide block), less the hit threshold, % at 10 µM; 310,000 compounds, 0.51% hits; AID 1511;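 active = activation above the mean of controls blocked by dofetilide plus 5 SD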;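 also: thallium influx through hERG after potassium depolarization seen as dye fluorescence rise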
Target sequence (Q12809 whole entry, looked up): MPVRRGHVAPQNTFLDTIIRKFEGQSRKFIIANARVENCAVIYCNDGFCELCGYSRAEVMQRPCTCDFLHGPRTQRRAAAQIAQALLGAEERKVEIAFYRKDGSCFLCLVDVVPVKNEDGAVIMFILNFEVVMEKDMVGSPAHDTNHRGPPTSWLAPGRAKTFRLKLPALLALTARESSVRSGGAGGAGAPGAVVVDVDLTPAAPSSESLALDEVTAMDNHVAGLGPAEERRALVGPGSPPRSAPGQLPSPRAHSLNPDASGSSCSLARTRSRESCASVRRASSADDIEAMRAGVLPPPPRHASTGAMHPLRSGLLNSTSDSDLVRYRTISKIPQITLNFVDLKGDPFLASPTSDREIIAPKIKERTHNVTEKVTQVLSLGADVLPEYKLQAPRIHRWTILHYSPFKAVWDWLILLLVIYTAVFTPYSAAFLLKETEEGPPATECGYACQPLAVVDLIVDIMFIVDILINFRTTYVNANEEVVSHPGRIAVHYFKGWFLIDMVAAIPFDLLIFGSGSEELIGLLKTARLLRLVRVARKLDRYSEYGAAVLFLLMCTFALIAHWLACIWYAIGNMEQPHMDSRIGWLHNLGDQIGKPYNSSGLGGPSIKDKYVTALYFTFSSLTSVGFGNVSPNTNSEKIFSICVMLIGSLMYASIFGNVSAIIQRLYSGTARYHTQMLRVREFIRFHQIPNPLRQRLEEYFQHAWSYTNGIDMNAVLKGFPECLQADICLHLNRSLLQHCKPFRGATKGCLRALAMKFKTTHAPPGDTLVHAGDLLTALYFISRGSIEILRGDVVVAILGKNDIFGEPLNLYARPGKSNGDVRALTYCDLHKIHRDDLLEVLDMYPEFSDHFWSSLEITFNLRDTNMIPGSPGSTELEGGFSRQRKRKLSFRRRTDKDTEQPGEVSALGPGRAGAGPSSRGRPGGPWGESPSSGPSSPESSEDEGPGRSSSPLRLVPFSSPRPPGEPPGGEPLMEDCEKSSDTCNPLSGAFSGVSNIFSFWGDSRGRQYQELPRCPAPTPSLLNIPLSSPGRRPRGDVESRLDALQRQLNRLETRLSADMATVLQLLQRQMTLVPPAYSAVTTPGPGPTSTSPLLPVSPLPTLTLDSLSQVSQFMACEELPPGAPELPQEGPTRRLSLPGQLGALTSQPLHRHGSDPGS
KCC2 secondary = confirmation of human KCC2 transport modulators. shares compounds with KCC2 mod. HEK293-KCC2, thallium flux, FluoZin2 fluorescence; hits give high values. normalised thallium flux (F/F0 slope) at 10 µM. 3,700 compounds, 15% hits. AID 1713;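 active = thallium flux slope above the same plate's solvent-only control mean plus 3 SD; inconclusive = the two replicate wells disagree; inactive = no significant difference from solvent-only control wells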
KCC2 bumet counter = thallium flux persisting under bumetanide in KCC2 cells, counter-screen secondary assay; HEK293-KCC2 + bumetanide/ouabain, thallium flux FluoZin2; hits give high values; 3,700 compounds, 49% hits; normalized thallium flux at 10 µM; shares compounds with KCC2 mod; AID 1714;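 active = thallium entry rate above the same plate's blocked-transporter control wells by more than 3 SD; inconclusive = the two repeat wells disagree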;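 also: raw slope of fluorescence over initial fluorescence between 10 and 20 s after thallium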
KCC2 secondary2 = confirmation of human KCC2 transport modulators. HEK293-KCC2, thallium flux FluoZin2 fluorescence; actives lie on both sides; F/F0 rise rate, 10–20 s post-thallium. normalized thallium flux at 10 µM. shares compounds with KCC2 mod. AID 1715. 3,700 compounds, 23% hits;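 active = thallium flux slope more than 3 SD above or below the plate's solvent-only control mean, mostly below; inconclusive = the two repeat wells disagreed; inactive = no significant shift from solvent-only controls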
HEK counter1 = parental HEK flux effect, counter-screen; shares compounds with KCC2 mod; HEK293 parental cells, thallium flux FluoZin2, ouabain; baseline-ratio fluorescence slope, 10–20 s after thallium; thallium flux rate (normalised fluorescence) at 10 µM; 3,700 compounds, 46% hits;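 active = thallium flux rate significantly above the same plate's solvent-only control wells, beyond their mean plus 3 SD; inconclusive = the two replicate wells gave conflicting results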
KCC2 retest ouab = confirmation of human KCC2 modulators with ouabain; shares compounds with KCC2 mod; AID 1717; raw Tl+ flux slope (below DMSO = inhibition, above = activation) at 10 µM; 3,700 compounds, 48% hits; HEK293-KCC2, thallium flux FluoZin2 fluorescence; bidirectional: low = inhibitor, high = activator;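 active = thallium flux slope beyond 3 SD from same-plate DMSO control mean in most replicates, usually higher, sometimes lower; inconclusive = repeat tests gave conflicting results; inactive = no significant difference from controls in most replicates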;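 also: slope of initial-normalized fluorescence between seconds 10 and 20 after thallium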
HEK counter2 = parental HEK flux effect, counter-screen 2; 3,700 compounds, 33% hits; shares compounds with KCC2 mod; thallium flux slope at 10 µM; HEK293 parental, thallium flux FluoZin-2 fluorescence slope; AID 1718;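 active = thallium flux slope above the same plate's solvent-control mean plus 3 SD in both duplicate wells; inconclusive = duplicate wells that disagreed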;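 also: run without ouabain in cells lacking the KCC2 cotransporter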
Each line names hits and unclear results; the compound was inactive in the other large screens (follow-up assays come after a bar, where shown).

O=C(COc1ccc2ccccc2c1)NNC(=O)Nc1ccccc1F	none (no result: KCC2 mod)
O=c1c(-c2ccc(F)cc2)coc2cc(O)ccc12	KCC2 mod -5.76 | KCC2 secondary inactive | KCC2 bumet counter inactive | KCC2 secondary2 inactive | HEK counter1 inactive | KCC2 retest ouab 0.0206 | HEK counter2 inconclusive
COc1ccccc1N1CCN(Cc2ccco2)CC1	none (no result: KCC2 mod)
CN(C)P(=O)(Nc1cccc2ccccc12)Nc1cccc2ccccc12	none (no result: KCNK9 inh, KCC2 mod, KCNQ1 pot, KCNQ1 block, hERG protect)
O=C(Nc1nnc(-c2ccccc2Cl)o1)c1nc2ccccc2s1	none (no result: KCC2 mod)
COc1ccc(C2CC(c3ccccc3)=NN2C(=O)COC(=O)c2cccc(N)c2)cc1 (stereo not drawn)	none (no result: KCNK9 inh, KCC2 mod, KCNQ1 pot, KCNQ1 block, hERG protect)
CC(=O)c1cccc(NC(=S)NC(=O)c2ccccc2)c1	KCC2 mod 4.5 | KCC2 secondary inactive | KCC2 bumet counter 0.02 | KCC2 secondary2 inactive | HEK counter1 0.018 | KCC2 retest ouab inconclusive | HEK counter2 0.016
Cc1cccc(CC(=O)NCCS(=O)(=O)N2CCN(c3cccc(Cl)c3)CC2)c1	none (no result: KCC2 mod)
COc1ccccc1C(=O)NNC(=O)C(=O)NC(C)C	KCC2 mod 4.29 | KCC2 secondary 0.0139 | KCC2 bumet counter 0.0199 | KCC2 secondary2 inactive | HEK counter1 0.0113 | KCC2 retest ouab inconclusive | HEK counter2 0.0108
C/C(=N\NC(=O)c1ccc([N+](=O)[O-])c(C)c1)c1ccccc1Cl	KCC2 mod 12.2 | KCC2 secondary inconclusive | KCC2 bumet counter 0.0465 | KCC2 secondary2 inactive | HEK counter1 inconclusive | KCC2 retest ouab 0.0412 | HEK counter2 inconclusive
C=CCn1c(-c2cc(-c3ccc(C)cc3)nc3ccccc23)n[nH]c1=S	KCC2 mod 36, hERG protect 5.8 | KCC2 secondary 0.015 | KCC2 bumet counter 0.11 | KCC2 secondary2 inactive | HEK counter1 0.031 | KCC2 retest ouab 0.052 | HEK counter2 0.012
COC(=O)c1sccc1NS(=O)(=O)c1ccc(OC)cc1	none (no result: KCC2 mod) | KCC2 secondary inactive | KCC2 bumet counter 0.013 | KCC2 secondary2 inactive | HEK counter1 0.012 | KCC2 retest ouab inconclusive | HEK counter2 0.015
COc1ccc(-c2csc(NC(=O)c3cccs3)c2C(=O)O)cc1OC	KCC2 mod -3.7 | KCC2 secondary inactive | KCC2 bumet counter inactive | KCC2 secondary2 inactive | HEK counter1 inactive | KCC2 retest ouab 0.016 | HEK counter2 inactive
CCCCOc1ccc(C2C(=O)N(C3CCCCC3)CC(=O)N2CC2CCCO2)cc1 (stereo not drawn)	none
CCN(CC)CCCn1c(=S)[nH]c2ncccc2c1=O	none
CN(C(=S)NC(=O)/C=C/c1ccc(F)cc1)C1CCCCC1	KCC2 mod 12 | KCC2 secondary inactive | KCC2 bumet counter 0.072 | KCC2 secondary2 inactive | HEK counter1 0.019 | KCC2 retest ouab inconclusive | HEK counter2 0.014
O=C(Cc1cccc2ccccc12)N/N=C/c1ccc(Sc2cccc3cccnc23)o1	KCNK9 inh -9.8, KCC2 mod 10 (no result: KCNK3 inh) | KCC2 secondary inactive | KCC2 bumet counter 0.013 | KCC2 secondary2 inactive | HEK counter1 0.011 | KCC2 retest ouab 0.025 | HEK counter2 0.013
CCC1=NN2C(=N)/C(=C\c3ccc(OCCOc4ccccc4OC)cc3)C(=O)N=C2S1	none (no result: KCC2 mod)
N#Cc1c(-c2ccccc2Cl)cc(-c2ccccc2)[nH]c1=S	KCC2 mod 17 (no result: KCNK3 inh) | KCC2 secondary 0.015 | KCC2 bumet counter 0.028 | KCC2 secondary2 inactive | HEK counter1 0.022 | KCC2 retest ouab 0.035 | HEK counter2 0.013
c1ccc(COC2CCCN(Cc3nc(-c4cnccn4)no3)C2)cc1 (stereo not drawn)	none (no result: KCC2 mod)
CS(=O)(=O)c1ccc(NC(=O)c2cccc(S(=O)(=O)N3CCN(Cc4ccccc4)CC3)c2)cc1	none (no result: KCC2 mod)
CC(=O)NCC1CCCN(c2nc3nonc3nc2N(C)Cc2ccccc2)C1 (stereo not drawn)	KCC2 mod -7.04 | KCC2 secondary inactive | KCC2 bumet counter inactive | KCC2 secondary2 0.0292 | HEK counter1 inactive | KCC2 retest ouab 0.0158 | HEK counter2 inactive
COc1ccc(N2CCN(C(=O)CSc3nc4[nH]ncc4c(=O)n3-c3cccc4ccccc34)CC2)cc1	KCC2 mod -4.4 | KCC2 secondary inactive | KCC2 bumet counter 0.0064 | KCC2 secondary2 0.026 | HEK counter1 inactive | KCC2 retest ouab 0.015 | HEK counter2 inactive
O=c1cc(N2CCCCC2)c(-c2ccccc2)nn1Cc1ccc(Cl)cc1	none
COc1ccc(C(=O)Nc2cccc(/C=C(\CCC(=O)O)c3nc4ccccc4s3)c2)cc1	KCC2 mod -3.8 | KCC2 secondary inactive | KCC2 bumet counter inconclusive | KCC2 secondary2 0.024 | HEK counter1 inactive | KCC2 retest ouab 0.013 | HEK counter2 inconclusive
CCCCCCC(=O)NNC(=O)c1c(O)c2ccccc2n(CCC)c1=O	none
CC(=O)Nc1ccc(Nc2cc(C)nc3c(-c4ccccc4)cnn23)cc1	KCC2 mod -3.92 (no result: KCNK9 inh, KCNQ1 pot, KCNQ1 block, hERG protect) | KCC2 secondary inactive | KCC2 bumet counter 0.00917 | KCC2 secondary2 inactive | HEK counter1 inactive | KCC2 retest ouab inactive | HEK counter2 inactive
COc1ccc(/C=N/OCC(=O)N=Nc2c(O)[nH]c3ccc(Br)cc23)cc1OC	none
O=[N+]([O-])c1c(NCCCO)cc(Sc2nc3ccccc3s2)c2nonc12	KCC2 mod 3.2 | KCC2 secondary inactive | KCC2 bumet counter 0.019 | KCC2 secondary2 inactive | HEK counter1 0.013 | KCC2 retest ouab inconclusive | HEK counter2 0.016
O=S(=O)(c1cccc(Br)c1)N1CCN(c2ncnc3scc(-c4ccccc4)c23)CC1	none (no result: KCNK9 inh, KCC2 mod, KCNQ1 pot, KCNQ1 block, hERG protect)
Cc1cc(-c2ccccc2)c(C#N)c(=S)[nH]1	KCC2 mod 6.9 | KCC2 secondary 0.017 | KCC2 bumet counter 0.028 | KCC2 secondary2 inactive | HEK counter1 0.016 | KCC2 retest ouab inactive | HEK counter2 0.012
